Reference: ChEMBL document CHEMBL4011649 (J Med Chem, 2017)
pEC50: −log10 of the molar value. Activity calls are given as the source filed them. The rule behind the calls is not given here.

Legend:
[1] = biological target: T1, 5-hydroxytryptamine receptor 2A (Homo sapiens, UniProt P28223); assay: Agonist activity at human 5-HT2A receptor expressed in Flp-IN HEK293 cells assessed as induction of calcium flux measured every second for 5 mins by Fluo-4 dye based FLIPR assay; type: cell-based
[2] = biological target: T2, 5-hydroxytryptamine receptor 2B (Homo sapiens, UniProt P41595); assay: Agonist activity at human 5-HT2B receptor expressed in Flp-IN HEK293 cells assessed as induction of calcium flux up to 10 uM measured every second for 5 mins by Fluo-4 dye based FLIPR assay; type: cell-based; details: hek293, 5 min
[3] = biological target: T3, 5-hydroxytryptamine receptor 2C (Homo sapiens) (UniProt P28335); assay: Agonist activity at human 5-HT2C-INI receptor isoform expressed in Flp-IN HEK293 cells assessed as induction of Gq-mediated calcium flux measured every second for 5 mins by Fluo-4 dye based FLIPR assay relative to serotonin; type: functional, cell-based
T3 sequence (whole entry): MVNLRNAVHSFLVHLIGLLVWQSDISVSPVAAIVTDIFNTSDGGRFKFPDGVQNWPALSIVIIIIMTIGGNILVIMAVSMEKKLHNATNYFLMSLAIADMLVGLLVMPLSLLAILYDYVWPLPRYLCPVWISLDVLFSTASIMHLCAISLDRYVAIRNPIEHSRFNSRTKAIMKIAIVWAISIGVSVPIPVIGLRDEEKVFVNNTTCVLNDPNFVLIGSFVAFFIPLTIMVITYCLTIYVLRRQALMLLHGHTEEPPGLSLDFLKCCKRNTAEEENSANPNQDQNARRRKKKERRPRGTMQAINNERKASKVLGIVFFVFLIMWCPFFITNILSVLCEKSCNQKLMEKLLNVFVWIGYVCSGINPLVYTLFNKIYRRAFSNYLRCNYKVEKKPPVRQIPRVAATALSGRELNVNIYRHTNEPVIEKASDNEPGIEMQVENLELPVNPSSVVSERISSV

[4] = biological target: T4, 5-hydroxytryptamine receptor 2C (Homo sapiens, UniProt P28335); assay: Agonist activity at human 5-HT2C-INI receptor isoform expressed in Flp-IN HEK293 cells assessed as induction of Gq-mediated calcium flux measured every second for 5 mins by Fluo-4 dye based FLIPR assay; type: functional, cell-based; details: for pEC50: read-out: EC50
T4 sequence (P28335 whole entry): T3 sequence (whole entry)

5-HT2A receptor = 5-HT2A receptor (Homo sapiens, UniProt P28223); assay: Agonist activity at human 5-HT2A receptor expressed in Flp-IN HEK293 cells assessed as induction of calcium flux measured every second for 5 mins by Fluo-4 dye based FLIPR assay relative to serotonin; type: cell-based; details: Flp-IN HEK293 cells expressing human 5-HT2A receptor
5-HT2B receptor = 5-HT2B receptor (Homo sapiens, UniProt P41595); assay: Agonist activity at human 5-HT2B receptor expressed in Flp-IN HEK293 cells assessed as induction of calcium flux measured every second for 5 mins by Fluo-4 dye based FLIPR assay relative to serotonin; type: cell-based; details: Flp-IN HEK293 cells expressing human 5-HT2B receptor
[5] = biological target: T3, 5-hydroxytryptamine receptor 2C (Homo sapiens); assay: Agonist activity at tTA containing TEV cleavage site-fused 5-HT2C-INI receptor isoform (unknown origin) expressed in TEV-fused beta-arrestin2 expressing HEK cells assessed as induction of beta-arrestin2 recruitment after 20 hrs by Tango assay relative to serotonin; type: cell-based
Procedure, shortened: (§1)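 HTLA cells (HEK cells with TEV-fused β-arrestin-2 and tTA-driven luciferase) transfected with tTA-fused 5-HT2C-INI receptor carrying a TEV site. Luminescence read after 20 min lysis at room temperature. Normalized to % 5-HT and fitted sigmoidally. NA means no activity up to 10 μM. Mean of n = 3.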

[6] = biological target: T2, 5-hydroxytryptamine receptor 2B; assay: Agonist activity at human 5-HT2B receptor expressed in Flp-IN HEK293 cells assessed as induction of calcium flux measured every second for 5 mins by Fluo-4 dye based FLIPR assay; type: cell-based
[7] = biological target: T3, 5-hydroxytryptamine receptor 2C (Homo sapiens); assay: Ratio of Emax to EC50 for tTA containing TEV cleavage site-fused 5-HT2C-INI receptor isoform (unknown origin) expressed in TEV-fused beta-arrestin2 expressing HEK cells assessed as induction of beta-arrestin2 recruitment activity; type: cell-based
[8] = biological target: T4, 5-hydroxytryptamine receptor 2C; assay: Agonist activity at tTA containing TEV cleavage site-fused 5-HT2C-INI receptor isoform (unknown origin) expressed in TEV-fused beta-arrestin2 expressing HEK cells assessed as induction of beta-arrestin2 recruitment after 20 hrs by Tango assay; type: cell-based
[9] = biological target: T3, 5-hydroxytryptamine receptor 2C (Homo sapiens); assay: Ratio of Emax to EC50 for human 5-HT2C-INI receptor isoform expressed in Flp-IN HEK293 cells; type: cell-based
[10] = biological target: T3, 5-hydroxytryptamine receptor 2C (Homo sapiens); assay: Agonist activity at tTA containing TEV cleavage site-fused 5-HT2C-INI receptor isoform (unknown origin) expressed in TEV-fused beta-arrestin2 expressing HEK cells assessed as induction of beta-arrestin2 recruitment up to 10 uM after 20 hrs by Tango assay; type: cell-based; procedure, shortened: as §1
[11] = biological target: T3, 5-hydroxytryptamine receptor 2C (Homo sapiens); assay: Agonist activity at human 5-HT2C-INI receptor isoform expressed in Flp-IN HEK293 cells assessed as induction of Gq-mediated calcium flux up to 10 uM measured every second for 5 mins by Fluo-4 dye based FLIPR assay; type: functional, cell-based
[12] = biological target: T1, 5-hydroxytryptamine receptor 2A; assay: Agonist activity at human 5-HT2A receptor expressed in Flp-IN HEK293 cells assessed as induction of calcium flux up to 10 uM measured every second for 5 mins by Fluo-4 dye based FLIPR assay; type: cell-based; details: hek293, 5 min
Homo sapiens = species on record: Homo sapiens; assay: Selectivity ratio of EC50 for human 5HT2B receptor to EC50 for human 5HT2C-INI receptor

T1 sequence (P28223 whole entry): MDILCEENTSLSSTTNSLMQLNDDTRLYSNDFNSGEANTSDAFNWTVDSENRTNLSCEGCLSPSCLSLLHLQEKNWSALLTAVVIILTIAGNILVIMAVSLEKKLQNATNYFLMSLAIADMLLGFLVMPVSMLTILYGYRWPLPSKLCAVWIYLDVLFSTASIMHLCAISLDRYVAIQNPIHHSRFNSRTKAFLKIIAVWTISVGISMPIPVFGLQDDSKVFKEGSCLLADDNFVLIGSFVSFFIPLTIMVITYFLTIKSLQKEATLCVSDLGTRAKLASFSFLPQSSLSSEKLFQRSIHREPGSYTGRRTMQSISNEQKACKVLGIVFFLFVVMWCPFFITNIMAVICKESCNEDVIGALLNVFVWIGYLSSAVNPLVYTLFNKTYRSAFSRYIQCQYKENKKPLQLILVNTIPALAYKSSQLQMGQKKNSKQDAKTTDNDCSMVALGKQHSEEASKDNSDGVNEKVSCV
Chain of 5-HT2A receptor (P28223 whole entry): as above
T2 sequence (P41595 whole entry, canonical isoform): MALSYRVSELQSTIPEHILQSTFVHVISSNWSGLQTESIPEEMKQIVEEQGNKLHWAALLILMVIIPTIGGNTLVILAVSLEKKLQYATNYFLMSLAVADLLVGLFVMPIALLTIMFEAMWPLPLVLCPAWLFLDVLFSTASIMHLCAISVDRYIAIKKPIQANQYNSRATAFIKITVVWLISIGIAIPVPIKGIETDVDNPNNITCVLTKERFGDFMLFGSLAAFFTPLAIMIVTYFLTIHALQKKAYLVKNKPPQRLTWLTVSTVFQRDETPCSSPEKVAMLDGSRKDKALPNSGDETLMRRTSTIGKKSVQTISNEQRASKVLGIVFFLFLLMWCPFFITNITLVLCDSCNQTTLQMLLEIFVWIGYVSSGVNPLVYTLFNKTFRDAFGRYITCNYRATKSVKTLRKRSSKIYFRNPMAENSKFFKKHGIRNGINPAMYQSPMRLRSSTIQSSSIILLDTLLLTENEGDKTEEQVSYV
Chain of 5-HT2B receptor (P41595 whole entry, the tested form may be a part, canonical isoform): as the sequence (P41595 whole entry, canonical isoform) above

Row | SMILES | pEC50 [1] | Activity [2] | Emax [3] | pEC50 [4] | Emax at 5 min (5-HT2A receptor) | also measured
1 | COc1ccc(F)cc1C1CC1CNC1(c2ccccc2OC)CC1.Cl (racemic) | 6.18 | Not Active | 77% | 6.06 | 102% | –
2 | C=CCOc1ccc(F)cc1[C@H]1C[C@@H]1CNCc1ccccc1OC | 7.55 | – | 97% | 8.04 | 80% | Emax at 5 min (5-HT2B receptor): 28%; Emax [5]: 56%; pEC50 [6]: 6.95; log(ratio) [7]: 7.39; pEC50 [8]: 7.64; EC50 ([4]; read-out: pEC50 (converted)): 8.91 nM; log(ratio) [9]: 8.02
3 | COc1ccc(F)cc1[C@H]1C[C@@H]1CNCc1ccccc1Cl.Cl | 5.45 | Not Active | 94% | 6.28 | 64% | –
4 | COc1ccc(F)cc1[C@H]1C[C@@H]1CNCc1cccs1.Cl | 6.36 | Not Active | 60% | 6.92 | 34% | Activity [10]: inactive; log(ratio) [9]: 6.7
5 | COc1ccc(F)cc1[C@H]1C[C@@H]1CNCc1ccccc1F.Cl | 5.73 | Not Active | 78% | 6.30 | 63% | –
6 | COc1ccc(CNC[C@@H]2C[C@H]2c2cc(F)ccc2OC)cc1.Cl | – | Not Active | – | – | – | Activity [11]: inactive; Activity [12]: Not Active
7 | COc1ccccc1CNC[C@H]1C[C@@H]1c1cc(F)ccc1OCCF | – | – | 93% | – | 78% | Emax at 5 min (5-HT2B receptor): 22%; Emax [5]: 54%
8 | COc1ccc(F)cc1C1CC1CNCc1ccccc1O.Cl (racemic) | 7.11 | Not Active | 63% | 6.52 | 76% | –
9 | COc1ccc(F)cc1C1CC1CNCc1ccsc1OC.Cl (racemic) | 6.33 | Not Active | 65% | 6.25 | 100% | –
10 | COc1cccc(CNC[C@@H]2C[C@H]2c2cc(F)ccc2OC)c1.Cl | 5.16 | Not Active | 85% | 5.59 | 97% | –
11 | COc1ccc(F)cc1C1CC1CNCc1cccc2cc[nH]c12.Cl (racemic) | – | Not Active | – | – | – | Activity [11]: inactive; Activity [12]: Not Active
12 | COc1ccc(F)cc1[C@@H]1C[C@H]1CNCc1cccs1.Cl | 6.17 | Not Active | 81% | 6.51 | 59% | –
13 | COc1ccccc1CNC[C@@H]1C[C@H]1c1cc(F)ccc1OC | – | – | 104% | – | 94% | Emax at 5 min (5-HT2B receptor): 72%; pEC50 [6]: 6.24
14 | COc1ccccc1C(C)NCC1CC1c1cc(F)ccc1OC.Cl (racemic) | 6.62 | Not Active | 81% | 5.59 | 106% | –
15 | COc1ccc(F)cc1[C@@H]1C[C@H]1CNCc1ccccc1F.Cl | 5.73 | Not Active | 90% | 5.79 | 78% | –
16 | COc1ccc(F)cc1C1CC1CNCc1ccccc1OCCF (racemic) | 6.40 | – | 16% | 7.55 | 80% | Emax at 5 min (5-HT2B receptor): 11%; pEC50 [6]: 7.25; Ratio EC50 (Homo sapiens): 2
17 | COc1ccc(F)cc1[C@@H]1C[C@H]1CNCc1ccccc1Cl.Cl | 5.52 | Not Active | 72% | 5.73 | – | –
